Experiment [1] is described as follows: Selectivity ratio of IC50 for human lysosomal alpha-galactosidase A to IC50 for coffee beans alpha-galactosidase.
Experiment [2] addresses T1, Lysosomal acid glucosylceramidase (Homo sapiens, UniProt P04062).
T1 sequence (P04062 whole entry): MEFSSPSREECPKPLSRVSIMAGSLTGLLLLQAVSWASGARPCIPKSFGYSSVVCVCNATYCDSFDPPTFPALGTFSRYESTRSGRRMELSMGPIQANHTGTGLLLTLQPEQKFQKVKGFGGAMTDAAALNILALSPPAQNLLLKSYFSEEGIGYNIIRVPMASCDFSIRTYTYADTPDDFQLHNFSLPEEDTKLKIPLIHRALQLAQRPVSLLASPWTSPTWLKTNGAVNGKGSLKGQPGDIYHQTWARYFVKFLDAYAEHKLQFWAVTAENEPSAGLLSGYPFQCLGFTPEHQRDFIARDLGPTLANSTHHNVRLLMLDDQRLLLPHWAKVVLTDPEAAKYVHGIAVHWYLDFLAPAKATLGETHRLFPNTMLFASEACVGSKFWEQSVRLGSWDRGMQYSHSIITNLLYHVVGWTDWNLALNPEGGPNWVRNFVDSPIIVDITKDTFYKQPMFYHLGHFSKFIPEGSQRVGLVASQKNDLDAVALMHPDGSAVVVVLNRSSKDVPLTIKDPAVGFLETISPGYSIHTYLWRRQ
Nature of the experiment: Inhibition of human lysosomal beta-glucocerebrosidase using 4-methylumbelliferyl-beta-D-glucopyranoside as substrate preincubated for 45 mins followed by substrate addition measured after 30 mins by fluorescence spectroscopic method. The method in brief: (§1)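 Enzyme in 100 mM McIlvaine buffer pH 5.2 with 0.25% sodium taurocholate and 0.1% Triton X-100, with inhibitor. Preincubated at 0 °C for 45 min, then started with 3 mM 4-methylumbelliferyl glycoside substrate solution and incubated 30 min at 37 °C. Stopped with 400 mM glycine-NaOH pH 10.6. 4-Methylumbelliferone fluorescence read at ex 362/em 450 nm.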

A further experiment addresses Alpha-galactosidase (Coffea arabica, UniProt Q42656). Nature of the experiment: Inhibition of coffee beans alpha-galactosidase using p-nitrophenyl glycopyranoside preincubated for 5 mins followed by substrate addition measured after 20 mins by visible absorption spectroscopic method. The method in brief:
(§2)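 IC50 determined only for compounds giving ≥80% inhibition at 1 mM, read from plots of % inhibition versus inhibitor concentration. p-Nitrophenyl glycopyranoside substrate (10 mM solution) at the enzyme's optimal pH, with 0.01–0.5 units/mL enzyme. 5 min rt preincubation with enzyme, then 20 min at 37 °C. Borate stop (pH 9.8), absorbance at 405 nm. Duplicates averaged.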

Another experiment addresses T2, Beta-galactosidase (Bos taurus, UniProt Q58D55).
T2 sequence (Q58D55 whole entry): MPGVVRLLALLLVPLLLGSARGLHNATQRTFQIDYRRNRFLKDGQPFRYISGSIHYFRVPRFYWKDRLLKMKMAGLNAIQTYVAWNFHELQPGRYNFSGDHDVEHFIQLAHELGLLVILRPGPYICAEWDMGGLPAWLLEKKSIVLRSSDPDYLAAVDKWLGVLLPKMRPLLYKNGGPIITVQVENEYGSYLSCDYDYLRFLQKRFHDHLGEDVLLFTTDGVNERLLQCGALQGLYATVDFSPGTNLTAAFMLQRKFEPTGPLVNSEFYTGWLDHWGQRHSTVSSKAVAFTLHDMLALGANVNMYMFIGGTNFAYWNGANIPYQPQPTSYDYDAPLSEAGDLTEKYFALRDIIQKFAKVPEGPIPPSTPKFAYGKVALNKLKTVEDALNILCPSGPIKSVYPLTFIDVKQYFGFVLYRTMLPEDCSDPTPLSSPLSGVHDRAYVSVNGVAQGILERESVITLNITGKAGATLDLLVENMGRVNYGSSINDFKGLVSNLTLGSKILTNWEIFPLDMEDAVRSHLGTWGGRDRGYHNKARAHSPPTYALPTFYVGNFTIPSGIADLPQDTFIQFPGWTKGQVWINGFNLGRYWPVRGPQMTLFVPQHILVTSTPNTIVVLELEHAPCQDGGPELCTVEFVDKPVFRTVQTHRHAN
Nature of the experiment: Inhibition of bovine liver beta-galactosidase using p-nitrophenyl glycopyranoside preincubated for 5 mins followed by substrate addition measured after 20 mins by visible absorption spectroscopic method. In a few lines:
as §2

In experiment [3] the test system is Prunus dulcis. Nature of the experiment: Inhibition of almond beta-glucosidase at 1 mM using p-nitrophenyl glycopyranoside preincubated for 5 mins followed by substrate addition measured after 20 mins by visible absorption spectroscopic method relative to control. In a few lines:
(§3)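 Test compound at 1 mM in well. Mix: 0.01–0.5 units/mL enzyme plus 10 mM p-nitrophenyl glycopyranoside (aqueous solution), buffered to the enzyme's optimal pH. Enzyme and inhibitor preincubated 5 min at rt. Substrate then added and incubated 20 min at 37 °C. Stopped with sodium borate (pH 9.8). p-Nitrophenolate read at 405 nm. Duplicates averaged.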

Another experiment deals with T3, Alpha-galactosidase A (Homo sapiens, UniProt P06280).
T3 sequence (P06280 whole entry): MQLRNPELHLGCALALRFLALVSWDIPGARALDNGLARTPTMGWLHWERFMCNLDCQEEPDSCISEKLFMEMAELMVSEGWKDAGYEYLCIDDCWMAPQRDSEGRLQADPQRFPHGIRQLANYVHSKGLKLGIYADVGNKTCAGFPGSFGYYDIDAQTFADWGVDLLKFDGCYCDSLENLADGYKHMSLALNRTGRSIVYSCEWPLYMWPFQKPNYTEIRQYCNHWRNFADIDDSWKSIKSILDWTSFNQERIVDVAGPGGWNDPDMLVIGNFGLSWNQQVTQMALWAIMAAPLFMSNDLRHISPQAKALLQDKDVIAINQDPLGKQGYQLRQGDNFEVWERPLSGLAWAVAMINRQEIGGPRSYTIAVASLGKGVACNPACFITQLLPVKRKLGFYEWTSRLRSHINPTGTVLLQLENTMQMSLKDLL
Nature of the experiment: Inhibition of human lysosomal alpha-galactosidase A using 4-methylumbelliferyl-alpha-D-galactopyranoside as substrate preincubated for 45 mins followed by substrate addition measured after 30 mins by fluorescence spectroscopic method. The method in brief: as §1

The nature of experiment [4]: Inhibition of bovine liver beta-glucosidase using p-nitrophenyl glycopyranoside preincubated for 5 mins followed by substrate addition measured after 20 mins by visible absorption spectroscopic method. More on the design: species or system Bos taurus. In a few lines:
as §2

For experiment [5], the target named is Alpha-galactosidase (Coffea arabica) (UniProt Q42656). Nature of the experiment: Inhibition of coffee beans alpha-galactosidase at 50 uM using p-nitrophenyl glycopyranoside preincubated for 5 mins followed by substrate addition measured after 20 mins by visible absorption spectroscopic method relative to control. The method in brief:
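Crude triazoles from in situ CuAAC (ascorbate/CuSO4, 24 h rt, water-diluted) were screened at 50 μM per well, assuming full conversion. Enzyme was coffee bean α-galactosidase at pH 6, 37 °C, with p-nitrophenyl glycoside substrate and 405 nm read-out. Blanks of CuSO4, ascorbate and each alkyne were run.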

Experiment [6] is described as follows: Inhibition of almond beta-glucosidase using p-nitrophenyl glycopyranoside preincubated for 5 mins followed by substrate addition measured after 20 mins by visible absorption spectroscopic method. More on the design: species or system Prunus dulcis. The method in brief: as §2
In experiment [7] the target is T4, Alpha-galactosidase A (Homo sapiens) (UniProt P06280).
T4 sequence (whole entry): T3 sequence (P06280 whole entry)
Nature of the experiment: Inhibition of human lysosomal alpha-galactosidase A at 1 mM using 4-methylumbelliferyl-alpha-D-galactopyranoside as substrate preincubated for 45 mins followed by substrate addition measured after 30 mins by fluorescence spectroscopic method relative to control. In a few lines: as §1

Experiment [8] has as its system Prunus dulcis. Nature of the experiment: Inhibition of almond beta-glucosidase at 10 uM using p-nitrophenyl glycopyranoside preincubated for 5 mins followed by substrate addition measured after 20 mins by visible absorption spectroscopic method relative to control. The method in brief: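 Crude click-reaction products screened in situ. Azide (final 15 mM) was reacted with each alkyne using sodium ascorbate/CuSO4 in tBuOH–H2O for 24 h at rt, then diluted with water. Tested at 10 μM per well, assuming quantitative conversion, against almond β-glucosidase at pH 5, 37 °C. p-Nitrophenyl glycoside read-out at 405 nm.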

Experiment [9] addresses Alpha-galactosidase (Coffea arabica) (UniProt Q42656). Nature of the experiment: Inhibition of coffee beans alpha-galactosidase at 1 mM using p-nitrophenyl glycopyranoside preincubated for 5 mins followed by substrate addition measured after 20 mins by visible absorption spectroscopic method relative to control. The method in brief: as §3
The species named for another experiment is Bos taurus. Nature of the experiment: Inhibition of bovine liver beta-glucosidase at 1 mM using p-nitrophenyl glycopyranoside preincubated for 5 mins followed by substrate addition measured after 20 mins by visible absorption spectroscopic method relative to control. The method in brief: as §3

Sequence of Alpha-galactosidase (Coffea arabica) (Q42656 16-378 limits assumed): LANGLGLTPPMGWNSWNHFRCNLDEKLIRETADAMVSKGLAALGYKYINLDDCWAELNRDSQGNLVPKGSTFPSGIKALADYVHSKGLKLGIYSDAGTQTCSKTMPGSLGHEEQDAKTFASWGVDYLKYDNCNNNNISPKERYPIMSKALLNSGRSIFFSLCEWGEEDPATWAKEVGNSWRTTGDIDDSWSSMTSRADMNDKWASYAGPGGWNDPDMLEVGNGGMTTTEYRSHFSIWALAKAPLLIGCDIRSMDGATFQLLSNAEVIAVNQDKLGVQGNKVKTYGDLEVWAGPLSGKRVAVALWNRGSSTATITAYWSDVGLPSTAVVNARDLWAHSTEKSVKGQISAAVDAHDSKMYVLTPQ
Sequence of Alpha-galactosidase (Q42656 whole entry): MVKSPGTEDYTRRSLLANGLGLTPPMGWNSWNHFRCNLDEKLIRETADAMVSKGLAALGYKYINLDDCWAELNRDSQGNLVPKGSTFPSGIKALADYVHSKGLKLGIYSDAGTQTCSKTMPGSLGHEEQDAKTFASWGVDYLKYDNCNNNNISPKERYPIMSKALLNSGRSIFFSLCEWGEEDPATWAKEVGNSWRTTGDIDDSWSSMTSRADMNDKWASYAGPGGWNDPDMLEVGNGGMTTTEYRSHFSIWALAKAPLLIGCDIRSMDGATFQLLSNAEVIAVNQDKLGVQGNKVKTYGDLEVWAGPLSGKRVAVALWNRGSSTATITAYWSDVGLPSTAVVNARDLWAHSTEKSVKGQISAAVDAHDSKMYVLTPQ

As for `COc1ccc(-c2cn(C[C@H]3NC[C@@H](O)[C@H]3O)nn2)cc1`, in experiment [1], the Ratio IC50 is 10. Also, the IC50 (usually the concentration at which inhibition is half-maximal) in [2] came to 31 µM; on Alpha-galactosidase, 13 µM; against Beta-galactosidase, 338 µM; at Alpha-galactosidase A it was 185 µM; in experiment [4], 887 µM. Further, the inhibition – broadly, the share of the control response that was lost under treatment – is less than 50% with Prunus dulcis [3] and 67% in experiment [5].
With `C[Si](C)(C)Cc1cn(C[C@@H]2NC[C@@H](O)[C@H]2O)nn1`, the figures for the 50% inhibitory concentration (IC50) (in experiment [2]; against Beta-galactosidase; in [6]) were 19 µM, 151 µM and 7 µM, respectively. Further, the inhibition in experiment [7] is less than 50%; with Prunus dulcis [8], 65%; in experiment [9], less than 50%; in the experiment listed under Bos taurus it was less than 50%.
Turning to `OCc1ccc(-c2cn(C[C@H]3NC[C@@H](O)[C@H]3O)nn2)cc1`, the Ratio IC50 in experiment [1] was found to be 10. For the same compound, the half-maximal inhibitory concentration (IC50) stood at 187 µM in experiment [2]; 14 µM against Alpha-galactosidase; 268 µM against Beta-galactosidase; 159 µM at Alpha-galactosidase A; 888 µM in experiment [4]. The inhibition in the experiment on Prunus dulcis [3] was less than 50%; in experiment [5] it was 66%.

Values taken from ChEMBL document CHEMBL4190262, “Tuning of β-glucosidase and α-galactosidase inhibition by generation and in situ screening of a library of pyrrolidine-triazole hybrid molecules” (Eur J Med Chem, 2017).
